Source: ChEMBL document CHEMBL4428128, “Design, synthesis, crystal structure, biological evaluation and molecular docking studies of carbazole-arylpiperazine derivatives” (Bioorg Med Chem, 2016)

Experiments:
[1] = biological target: T1, Alpha-1D adrenergic receptor (Rattus norvegicus, UniProt P23944); assay: Antagonistic activity at alpha1D adrenoceptor in Sprague-Dawley rat thoracic aorta assessed as inhibition of noradrenaline-induced contractions after 0.5 hrs in presence of alpha2/beta adrenoceptor blocker yohimbine, propranolol by Schild plot analysis; conditions: read-out: pA2 (converted)
T1 sequence (P23944 whole entry): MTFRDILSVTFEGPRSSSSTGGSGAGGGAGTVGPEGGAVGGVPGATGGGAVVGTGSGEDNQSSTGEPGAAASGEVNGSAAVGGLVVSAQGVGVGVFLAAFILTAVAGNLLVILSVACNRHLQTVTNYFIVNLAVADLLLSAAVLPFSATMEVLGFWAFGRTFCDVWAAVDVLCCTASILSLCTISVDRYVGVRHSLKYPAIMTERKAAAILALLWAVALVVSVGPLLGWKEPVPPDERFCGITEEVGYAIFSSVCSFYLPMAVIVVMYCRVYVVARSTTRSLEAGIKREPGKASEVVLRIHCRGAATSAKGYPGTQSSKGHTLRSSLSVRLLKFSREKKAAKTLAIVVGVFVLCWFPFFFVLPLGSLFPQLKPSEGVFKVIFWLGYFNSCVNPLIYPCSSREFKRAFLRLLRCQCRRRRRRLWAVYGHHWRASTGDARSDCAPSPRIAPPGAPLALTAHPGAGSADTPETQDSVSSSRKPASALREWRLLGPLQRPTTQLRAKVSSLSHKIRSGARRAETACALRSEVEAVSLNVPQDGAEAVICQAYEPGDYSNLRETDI
In short: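 Isolated tissue rings (aorta rings about 4 mm) held in Krebs–Henseleit buffer (pH 7.4, 37 °C, O2/CO2 19:1), equilibrated 1.5 h under optimal tension, primed three times with noradrenaline, then washed. Antagonist preincubated 0.5 h. Noradrenaline concentration–response curves run 1 h apart, without and with antagonist, in continuous yohimbine and propranolol. Responses expressed as % of pre-incubation NA Emax.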

Rattus norvegicus [2] = species: Rattus norvegicus; assay: Selectivity ratio of antilog of change in pA2 for alpha1A adrenoceptor in Sprague-Dawley rat vas deferens to antilog of change in pA2 for alpha1B adrenoceptor in Sprague-Dawley rat spleen
Rattus norvegicus [3] = species: Rattus norvegicus; assay: Selectivity ratio of antilog of change in pA2 for alpha1D adrenoceptor in Sprague-Dawley rat thoracic aorta to antilog of change in pA2 for alpha1B adrenoceptor in Sprague-Dawley rat spleen
[4] = biological target: T2, Alpha-1B adrenergic receptor (Rattus norvegicus, UniProt P15823); assay: Antagonistic activity at alpha1B adrenoceptor in Sprague-Dawley rat spleen assessed as inhibition of noradrenaline-induced contractions after 0.5 hrs in presence of alpha2/beta adrenoceptor blocker yohimbine, propranolol by Schild plot analysis; format: tissue-based; conditions: read-out: pA2 (converted)
T2 sequence (P15823 whole entry): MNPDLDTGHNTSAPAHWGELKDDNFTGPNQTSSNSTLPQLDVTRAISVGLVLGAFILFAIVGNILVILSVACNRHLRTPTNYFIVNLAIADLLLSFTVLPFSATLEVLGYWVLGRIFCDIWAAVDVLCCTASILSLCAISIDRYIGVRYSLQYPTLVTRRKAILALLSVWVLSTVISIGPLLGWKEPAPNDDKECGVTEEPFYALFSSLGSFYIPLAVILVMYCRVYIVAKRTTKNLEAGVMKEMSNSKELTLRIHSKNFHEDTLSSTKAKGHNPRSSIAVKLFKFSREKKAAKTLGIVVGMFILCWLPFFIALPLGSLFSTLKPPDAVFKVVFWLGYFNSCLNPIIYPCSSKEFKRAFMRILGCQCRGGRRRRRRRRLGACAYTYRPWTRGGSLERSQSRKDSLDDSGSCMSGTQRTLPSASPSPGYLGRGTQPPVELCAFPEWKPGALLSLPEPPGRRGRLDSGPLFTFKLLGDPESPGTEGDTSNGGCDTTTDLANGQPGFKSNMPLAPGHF

Rattus norvegicus [5] = species: Rattus norvegicus; assay: Selectivity ratio of antilog of change in pA2 for alpha1D adrenoceptor in Sprague-Dawley rat thoracic aorta to antilog of change in pA2 for alpha1A adrenoceptor in Sprague-Dawley rat vas deferens
[6] = biological target: T3, Alpha-1A adrenergic receptor (Rattus norvegicus, UniProt P43140); assay: Antagonistic activity at alpha1A adrenoceptor in Sprague-Dawley rat vas deferens assessed as inhibition of noradrenaline-induced contractions after 0.5 hrs in presence of alpha2/beta adrenoceptor blocker yohimbine, propranolol by Schild plot analysis; conditions: read-out: pA2 (converted)
T3 sequence (P43140 whole entry): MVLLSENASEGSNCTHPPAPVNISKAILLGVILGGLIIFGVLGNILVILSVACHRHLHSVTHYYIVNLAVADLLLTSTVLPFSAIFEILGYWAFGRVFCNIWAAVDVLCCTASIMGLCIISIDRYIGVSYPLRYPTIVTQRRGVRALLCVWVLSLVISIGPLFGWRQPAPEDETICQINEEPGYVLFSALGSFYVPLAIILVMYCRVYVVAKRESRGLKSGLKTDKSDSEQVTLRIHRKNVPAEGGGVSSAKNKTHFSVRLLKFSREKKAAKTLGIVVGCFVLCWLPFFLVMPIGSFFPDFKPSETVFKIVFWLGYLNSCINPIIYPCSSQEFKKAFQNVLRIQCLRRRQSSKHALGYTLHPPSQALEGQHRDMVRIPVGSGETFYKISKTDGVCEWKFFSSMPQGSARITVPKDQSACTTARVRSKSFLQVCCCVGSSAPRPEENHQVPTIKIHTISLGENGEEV

Compound | Kb [1] [µM] | Selectivity ratio (Rattus norvegicus [2]) | Selectivity ratio (Rattus norvegicus [3]) | Kb [4] [µM] | Selectivity ratio (Rattus norvegicus [5]) | Kb [6] [µM]
COc1ccc(OC)c(N2CCN(CC(O)COc3cccc4[nH]c5ccccc5c34)CC2)c1 (configuration not stated) | 0.141 | 0.2 | 0.5 | 0.0741 | 3.1 | 0.437
COc1ccc(N2CCN(CC(O)COc3cccc4[nH]c5ccccc5c34)CC2)cc1 (configuration not stated) | 0.0871 | 3.7 | 79.4 | 6.92 | 21.4 | 1.86
